{
  "source": "PubChem BioAssay AID623984",
  "about": "(Vanderbilt High Throughput Screening Facility, 2012)",
  "target": "Inward rectifier potassium channel 2 (Homo sapiens) (UniProt P63252)",
  "sequence (P63252 whole entry, looked up)": "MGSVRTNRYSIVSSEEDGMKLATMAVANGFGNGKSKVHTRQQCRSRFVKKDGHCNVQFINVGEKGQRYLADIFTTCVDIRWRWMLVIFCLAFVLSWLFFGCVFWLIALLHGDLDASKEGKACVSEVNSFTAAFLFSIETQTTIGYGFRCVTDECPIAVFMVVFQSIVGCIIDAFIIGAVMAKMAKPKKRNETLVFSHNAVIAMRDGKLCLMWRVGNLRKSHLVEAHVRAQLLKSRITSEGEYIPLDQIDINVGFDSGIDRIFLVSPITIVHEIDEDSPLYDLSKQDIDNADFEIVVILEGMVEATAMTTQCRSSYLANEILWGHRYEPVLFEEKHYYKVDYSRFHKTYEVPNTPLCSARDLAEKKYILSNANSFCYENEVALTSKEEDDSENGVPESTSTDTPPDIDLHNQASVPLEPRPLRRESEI",
  "experiment": "Kir2.1 channel activation or block, dose response, selectivity assay for GIRK activator project, cell-based, human, thallium flux, concentration-response (AID 623984)",
  "conditions": "T-REx-293 hKir2.1, thallium flux FluoZin-2; series mostly up to 100 µM",
  "summary_of_the_method": "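Material: hKir2.1 T-REx-293 cells, tetracycline-induced; Dosing: compound addition solution containing 0.2% DMSO; Times: 4 min compound pre-incubation before stimulus; Signal: FluoZin-2 thallium-flux fluorescence at 1 Hz; Benchmarks: vehicle and uninduced-cell wells; Replicates: triplicate wells, four-parameter logistic curve fits.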",
  "note": "Calls of active or inactive are those of the source. How the calls were made is not given here.",
  "data": [
    {"molecule": "Cc1cc(NC(=O)Nc2ccc(F)c(F)c2)n(-c2ccccc2)n1", "values": [
      {"measurement": "outcome", "result": "inactive"}
    ]}
  ]
}
